According to ChEMBL document CHEMBL1149195, “N,N-dialkyl-2-phenylindol-3-ylglyoxylamides. A new class of potent and selective ligands at the peripheral benzodiazepine receptor” (J Med Chem, 2004):
pKi: −log10 of the molar value.

Legend:
[1] = target: T1, Cholesterol side-chain cleavage enzyme, mitochondrial (Rattus norvegicus, UniProt P14137); test: Stimulation of pregnenolone formation from rat C6 glioma cells; format: functional, cell-based; parameters: concentration or dose not given beside the values
T1 sequence (P14137 whole entry): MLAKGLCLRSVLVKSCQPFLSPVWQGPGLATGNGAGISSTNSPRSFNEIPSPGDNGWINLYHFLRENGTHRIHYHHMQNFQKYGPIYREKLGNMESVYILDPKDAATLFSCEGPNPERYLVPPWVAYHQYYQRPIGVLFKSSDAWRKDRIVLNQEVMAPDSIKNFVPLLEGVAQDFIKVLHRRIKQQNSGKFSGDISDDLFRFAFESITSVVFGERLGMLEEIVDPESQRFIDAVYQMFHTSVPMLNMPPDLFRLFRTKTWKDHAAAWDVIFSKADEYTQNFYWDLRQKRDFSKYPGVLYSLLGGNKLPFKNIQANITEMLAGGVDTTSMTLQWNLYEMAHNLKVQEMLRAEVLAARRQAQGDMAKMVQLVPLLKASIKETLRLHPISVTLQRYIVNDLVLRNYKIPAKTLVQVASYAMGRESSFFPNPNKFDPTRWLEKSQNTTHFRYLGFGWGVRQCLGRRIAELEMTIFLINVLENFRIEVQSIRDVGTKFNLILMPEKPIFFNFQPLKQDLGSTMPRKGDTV
Summary of the method: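 Rat C6 glioma cells exposed to compound for 2 h at 37 °C; pregnenolone measured by radioimmunoassay and expressed as % increase over control; mean ± SEM of at least three determinations.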

[2] = target: GABA-A receptor; anion channel (Rattus norvegicus) (UniProt O09028+P15431+P18506+P18508+P19969+P20236+P23574+P23576+P28471+P28473+P30191+P62813+P63079+P63138+Q91ZM7+Q9ES14); test: Percent inhibition of rat benzodiazepine receptor assayed using [3H]-flumazenil radioligand at 10 um concentration; format: protein-complex assay
Summary of the method: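 Displacement of [3H]flumazenil specific binding in rat brain membranes by test compound at fixed 10 µM; percent inhibition as mean ± SEM of five determinations.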

Translocator protein = Translocator protein (Rattus norvegicus, UniProt P16257); test: Binding affinity to peripheral benzodiazepine receptors using [3H]-PK11195 radioligand in rat kidney mitochondrial membrane; format: cell membranes
Sequence of Translocator protein (P16257 whole entry, looked up): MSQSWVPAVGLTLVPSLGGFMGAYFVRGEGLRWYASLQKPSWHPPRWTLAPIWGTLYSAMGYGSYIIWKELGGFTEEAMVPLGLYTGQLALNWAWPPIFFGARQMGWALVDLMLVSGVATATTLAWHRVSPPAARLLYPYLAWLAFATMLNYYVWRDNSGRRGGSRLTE

SMILES | Activity [1] [%] | inhibition [2] [%] | pKi (Translocator protein)
CCCCN(CCCC)C(=O)C(=O)c1c(-c2ccc(F)cc2)[nH]c2ccccc12 | 26 | 0 | –
O=C(C(=O)N1CCCC1)c1c(-c2ccccc2)[nH]c2ccccc12 | – | 4 | 5.62
CCCCCCN(CCCCCC)C(=O)C(=O)c1c(-c2ccccc2)[nH]c2ccc(Cl)cc12 | 31 | 3 | 7.23
CCCCN(CCCC)C(=O)C(=O)c1c(-c2ccccc2)[nH]c2ccccc12 | 23 | 3 | 8.12
CCCCCCN(CCCCCC)C(=O)C(=O)c1c(-c2ccc(C)cc2)[nH]c2ccccc12 | 77 | 6 | 8.80
O=C(C(=O)N1CCCCC1)c1c(-c2ccccc2)[nH]c2ccccc12 | – | 3 | 6.18
CCCCCCN(CCCCCC)C(=O)C(=O)c1c(-c2ccccc2)[nH]c2ccccc12 | 30 | 10 | –
CCCN(CCC)C(=O)C(=O)c1c(-c2ccc(Cl)cc2)[nH]c2ccccc12 | 40 | 14 | 8.33
CCCN(CCC)C(=O)C(=O)c1c(-c2ccc(C)cc2)[nH]c2ccccc12 | 148 | 7 | –
CCCN(CCC)C(=O)C(=O)c1c(-c2ccc(F)cc2)[nH]c2ccccc12 | 20 | 4 | 8.37
CCN(CC)C(=O)C(=O)c1c(-c2ccccc2)[nH]c2ccccc12 | – | 6 | 7.37
CCCCN(CCCC)C(=O)C(=O)c1c(-c2ccc(Cl)cc2)[nH]c2ccccc12 | 55 | 0 | 9.00
CCCCCN(CCCCC)C(=O)C(=O)c1c(-c2ccccc2)[nH]c2ccccc12 | 35 | 3 | 7.80
CC(C)N(C(=O)C(=O)c1c(-c2ccccc2)[nH]c2ccccc12)C(C)C | – | 4 | 6.99
CCCCCCN(CCCCCC)C(=O)C(=O)c1c(-c2ccc(Cl)cc2)[nH]c2ccc(Cl)cc12 | 166 | 3 | 8.24
CCCN(CCC)C(=O)C(=O)c1c(-c2ccccc2)[nH]c2ccccc12 | 8 | 16 | –
CCCN(CCC)C(=O)Cc1c(-c2ccc(Cl)cc2)nc2ccc(Cl)cn12 [ALPIDEM] | – | 28 | 8.15
CCCCCCN(CCCCCC)C(=O)C(=O)c1c(-c2ccc(Cl)cc2)[nH]c2ccccc12 | 109 | 4 | 9.26
CCCCN(CCCC)C(=O)C(=O)c1c(-c2ccc(C)cc2)[nH]c2ccccc12 | 58 | 11 | 8.42
CCCN(CCC)C(=O)C(=O)c1c(-c2ccc(Cl)cc2)[nH]c2ccc(Cl)cc12 | 49 | 5 | 9.21
CCCN(CCC)C(=O)C(=O)c1c(-c2ccccc2)[nH]c2ccc(Cl)cc12 | 10 | 10 | 8.55
CCCCN(CCCC)C(=O)C(=O)c1c(-c2ccccc2)[nH]c2ccc(Cl)cc12 | 5 | 13 | 8.31
CCCCN(CCCC)C(=O)C(=O)c1c(-c2ccc(Cl)cc2)[nH]c2ccc(Cl)cc12 | 147 | 0 | 8.72
CCCNC(=O)C(=O)c1c(-c2ccccc2)[nH]c2ccccc12 | – | – | 6.09
O=C(C(=O)N1CCCCCC1)c1c(-c2ccccc2)[nH]c2ccccc12 | – | 5 | 7.48
CCCCNC(=O)C(=O)c1c(-c2ccccc2)[nH]c2ccccc12 | – | 12 | 5.93
CCC(C)N(C(=O)C(=O)c1c(-c2ccccc2)[nH]c2ccccc12)C(C)CC (stereo unspecified) | 10 | 5 | 7.77
CCCCCCN(CCCCCC)C(=O)C(=O)c1c(-c2ccc(F)cc2)[nH]c2ccccc12 | 62 | 0 | 9.43
